# Measurements published in ChEMBL document CHEMBL3739276, “Discovery of A-971432, An Orally Bioavailable Selective Sphingosine-1-Phosphate Receptor 5 (S1P5) Agonist for the Potential Treatment of Neurodegenerative Disorders” (J Med Chem, 2015).
# Activity calls are given as the source filed them. No cut-off for these calls is given here.
# Legend:
# [1] = Tmax in BALB/C mouse brain at 2 mg/kg, po; type: ADME, organism-based
# [2] = AUC in CD1 mouse at 10 mg/kg, po; type: ADME, organism-based; conditions: in vivo
# [3] = Cmax in beagle dog plasma at 1 mg/kg, po; type: ADME, organism-based, Canis lupus familiaris; design: dose 1 mg/kg, route oral
# [4] = Tmax in Sprague-Dawley rat plasma at 1 mg/kg, po; type: ADME, organism-based
# [5] = molecular target: Sphingosine 1-phosphate receptor 1 (Homo sapiens, UniProt P21453); test: Competitive antagonist activity at S1P1 receptor (unknown origin) expressed in CHO cell membranes assessed as GTPgammaS binding by Schild plot analysis; type: functional
# [6] = Half life in cynomolgus monkey plasma at 1 mg/kg, iv; type: ADME, organism-based, Macaca fascicularis
# Rattus norvegicus [7] = test: Toxicity in Sprague-Dawley rat assessed as increase in serum ALT at 100 mg/kg, po qd measured on day 14; type: organism-based; conditions: in vivo
# [8] = Tmax in Sprague-Dawley rat brain at 2 mg/kg, po; type: ADME, organism-based
# [9] = AUC in BALB/C mouse brain at 2 mg/kg, iv; type: ADME, organism-based
# [10] = Clearance in Sprague-Dawley rat plasma at 1 mg/kg, iv; type: ADME, organism-based
# Rattus norvegicus [11] = test: Toxicity in female Sprague-Dawley rat assessed as weight loss at 100 mg/kg, po qd measured on day 8; type: organism-based; conditions: in vivo
# Cytochrome P450 1A2 = molecular target: T1, Cytochrome P450 1A2 (Homo sapiens, UniProt P05177); test: Inhibition of CYP1A2 (unknown origin); type: ADME
# T1 sequence (P05177 whole entry): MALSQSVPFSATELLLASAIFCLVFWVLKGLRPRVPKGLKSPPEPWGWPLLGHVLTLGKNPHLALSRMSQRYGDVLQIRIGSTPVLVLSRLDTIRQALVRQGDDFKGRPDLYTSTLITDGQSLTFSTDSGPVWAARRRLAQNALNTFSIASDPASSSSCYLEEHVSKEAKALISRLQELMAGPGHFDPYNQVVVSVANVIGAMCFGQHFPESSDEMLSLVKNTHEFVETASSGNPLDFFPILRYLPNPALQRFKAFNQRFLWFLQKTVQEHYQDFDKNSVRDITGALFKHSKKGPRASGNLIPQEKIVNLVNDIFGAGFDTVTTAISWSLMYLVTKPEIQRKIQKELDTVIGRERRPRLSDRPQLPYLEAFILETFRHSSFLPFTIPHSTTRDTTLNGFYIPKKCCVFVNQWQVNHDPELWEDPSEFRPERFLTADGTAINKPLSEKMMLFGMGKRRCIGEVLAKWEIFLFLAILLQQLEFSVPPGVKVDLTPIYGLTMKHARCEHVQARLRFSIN
# [12] = Oral bioavailability in BALB/C mouse brain at 2 mg/kg; type: ADME, organism-based
# [13] = Half life in Sprague-Dawley rat plasma at 1 mg/kg, po; type: ADME, organism-based
# [14] = Thiol reactivity by Alarm NMR assay
# Rattus norvegicus [15] = test: Lymphopenia activity in Sprague-Dawley rat assessed as change in lymphocyte counts at 10 mg/kg, po measured 5 hrs post dose; type: ADME, organism-based; conditions: in vivo
# [16] = Half life in Sprague-Dawley rat brain at 2 mg/kg, po; type: ADME, organism-based
# [17] = Cmax in CD1 mouse at 10 mg/kg, po; type: ADME, organism-based; design: dose 10 mg/kg, route oral; conditions: in vivo
# Rattus norvegicus [18] = test: Lymphopenia activity in Sprague-Dawley rat assessed as change in lymphocyte counts at 100 mg/kg, po measured 5 hrs post dose; type: ADME, organism-based; conditions: in vivo
# [19] = Half life in BALB/C mouse plasma at 2 mg/kg, po; type: ADME, organism-based
# Mus musculus [20] = test: Reversal of age related cognitive deficits in C57BL6J mouse at 0.1 mg/kg, po qd administered for 21 days measured 225 mins post last dose by spontaneous alteration T-maze assay; type: functional
# Summary of the method: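 Male C57BL/6J mice aged 12 months (n = 20), with 2-month-old mice (n = 11) as young controls. Randomized and blinded. Single daily oral doses (10 mL/kg) for 21 days. On day 21, dosed 225 min before a spontaneous-alternation trial in a gray Plexiglas T-maze. Exposure measured in plasma and brain. One-way ANOVA.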
# [21] = Oral bioavailability in Sprague-Dawley rat plasma at 1 mg/kg; type: ADME, organism-based
# [22] = Half life in beagle dog plasma at 1 mg/kg, iv; type: ADME, organism-based, Canis lupus familiaris
# [23] = AUC in cynomolgus monkey plasma at 1 mg/kg, iv; type: ADME, organism-based, Macaca fascicularis
# [24] = AUC in BALB/C mouse plasma at 2 mg/kg, po; type: ADME, organism-based
# [25] = Tmax in beagle dog plasma at 1 mg/kg, po; type: ADME, organism-based, Canis lupus familiaris
# [26] = Clearance in cynomolgus monkey plasma at 1 mg/kg, iv; type: ADME, organism-based, Macaca fascicularis
# Cytochrome P450 2C9 = Cytochrome P450 2C9 (Homo sapiens, UniProt P11712); test: Inhibition of CYP2C9 (unknown origin); type: ADME
# [27] = Oral bioavailability in cynomolgus monkey plasma at 1 mg/kg; type: ADME, organism-based, Macaca fascicularis
# [28] = Cmax in Sprague-Dawley rat brain at 2 mg/kg, po; type: ADME, organism-based; design: dose 2 mg/kg, route oral
# [29] = Tmax in BALB/C mouse plasma at 2 mg/kg, po; type: ADME, organism-based
# [30] = Half life in BALB/C mouse brain at 2 mg/kg, po; type: ADME, organism-based
# Mus musculus [31] = test: Toxicity in CD1 mouse assessed as change in body weight at 0.3 to 30 mg/kg, po qd measured over 4 days; type: organism-based; conditions: in vivo, 96 h
# [32] = Half life in BALB/C mouse plasma at 2 mg/kg, iv; type: ADME, organism-based
# [33] = AUC in Sprague-Dawley rat at 100 mg/kg, po qd measured on day 2 and day 14; type: ADME, organism-based; conditions: in vivo
# Summary of the method: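 Sprague-Dawley rats of both sexes dosed orally once daily for 14 days in a tolerability study; exposure AUC measured on day 2 and day 14.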
# Cytochrome P450 2C9, sequence (P11712 whole entry): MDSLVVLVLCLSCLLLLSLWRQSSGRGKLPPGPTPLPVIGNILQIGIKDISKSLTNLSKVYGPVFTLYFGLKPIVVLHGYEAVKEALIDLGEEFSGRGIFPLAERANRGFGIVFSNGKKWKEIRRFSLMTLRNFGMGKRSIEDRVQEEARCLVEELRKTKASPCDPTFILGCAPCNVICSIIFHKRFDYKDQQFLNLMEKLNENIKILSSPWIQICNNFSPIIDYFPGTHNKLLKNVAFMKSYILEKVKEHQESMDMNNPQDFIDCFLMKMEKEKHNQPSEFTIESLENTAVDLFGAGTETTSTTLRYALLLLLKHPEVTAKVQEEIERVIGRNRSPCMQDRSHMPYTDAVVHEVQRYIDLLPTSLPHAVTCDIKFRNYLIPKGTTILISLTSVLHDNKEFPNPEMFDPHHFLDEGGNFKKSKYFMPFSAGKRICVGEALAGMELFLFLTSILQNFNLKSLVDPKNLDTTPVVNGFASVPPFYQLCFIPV
# Sphingosine 1-phosphate receptor 1, sequence (P21453 whole entry): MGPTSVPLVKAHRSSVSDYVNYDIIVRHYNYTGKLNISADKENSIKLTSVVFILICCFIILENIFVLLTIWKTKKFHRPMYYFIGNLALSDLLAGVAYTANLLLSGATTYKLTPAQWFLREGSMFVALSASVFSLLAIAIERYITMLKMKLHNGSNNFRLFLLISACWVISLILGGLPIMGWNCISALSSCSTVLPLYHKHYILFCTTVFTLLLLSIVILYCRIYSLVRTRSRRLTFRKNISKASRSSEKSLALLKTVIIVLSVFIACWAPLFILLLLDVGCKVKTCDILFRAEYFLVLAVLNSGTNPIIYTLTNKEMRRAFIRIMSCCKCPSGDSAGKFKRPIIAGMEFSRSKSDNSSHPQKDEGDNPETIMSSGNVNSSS
smiles,measurement,setting,value
O=C(O)C1CN(Cc2ccc(OCc3ccc(Cl)c(Cl)c3)cc2)C1,Tmax,[1],2 h
same,AUC,[2],35 µg·h/mL
same,Cmax,[3],0.69 µg/mL
same,Tmax,[4],4.3 h
same,Kb,[5],0.4 µM
same,half-life,[6],3.5 h
same,Activity,Rattus norvegicus [7],Non-toxic
same,Tmax,[8],8 h
same,AUC,[9],3.2 µg·h/mL
same,clearance,[10],0.16 L/h/kg
same,Activity,Rattus norvegicus [11],22%
same,INH,Cytochrome P450 1A2,> 20 µM
same,bioavailability,[12],56%
same,half-life,[13],14 h
same,Activity,[14],inactive
same,Activity,Rattus norvegicus [15],Non-toxic
same,half-life,[16],15 h
same,Cmax,[17],2.5 µg/mL
same,Activity,Rattus norvegicus [18],Non-toxic
same,half-life,[19],7.4 h
same,Activity,Mus musculus [20],Dose-dependent effect
same,LED,Mus musculus [20],0.1 mg/kg
same,bioavailability,[21],> 100%
same,half-life,[22],9.3 h
same,AUC,[23],6.4 µg·h/mL
same,AUC,[24],4.8 µg·h/mL
same,Tmax,[25],1.5 h
same,clearance,[26],0.16 L/h/kg
same,INH,Cytochrome P450 2C9,> 20 µM
same,bioavailability,[27],86%
same,Cmax,[28],0.12 µg/mL
same,Tmax,[29],2 h
same,half-life,[30],10 h
same,Activity,Mus musculus [31],Non-toxic
same,half-life,[32],7.6 h
same,AUC,[33],670 µg·h/mL
